RGS4 act – potentiators or activators of RGS4 | HEK293 M3R/inducible RGS4, carbachol calcium flux Fluo4; hits give low values | B-score at 10 µM | hit rate 0.92% among 310,000 | AID 463111;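 active = B-score of the integrated calcium signal more than 4 SD below the library mean, with starting fluorescence not abnormally high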;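 note: negative B-score means reduced calcium response which marks RGS4 activation or potentiation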
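System: HEK293 FlpIn-TREx cells, stable M3R, doxycycline-inducible RGS4. Timing: overnight RGS4 induction, 30 min dye load 37 °C, 20 min compound RT. Also added: carbachol, ECmax concentration. Measured by: Fluo4 fluorescence kinetic imaging of calcium. Evaluation: integrated calcium ratio converted to B score.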
MrgX1 ag – activates human MrgX1 receptor signaling; Q96LB2; MrgX1-HEK293 cells, Fluo-4 calcium fluorescence, agonist mode; hits give high values; B-score at 10 µM; hit rate 0.44% among 310,000; AID 588627;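 active = calcium response B-score plate-corrected fluorescence ratio at least 3 library SD, with starting fluorescence B-score inside 5 SD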
Target sequence (Q96LB2 whole entry, looked up): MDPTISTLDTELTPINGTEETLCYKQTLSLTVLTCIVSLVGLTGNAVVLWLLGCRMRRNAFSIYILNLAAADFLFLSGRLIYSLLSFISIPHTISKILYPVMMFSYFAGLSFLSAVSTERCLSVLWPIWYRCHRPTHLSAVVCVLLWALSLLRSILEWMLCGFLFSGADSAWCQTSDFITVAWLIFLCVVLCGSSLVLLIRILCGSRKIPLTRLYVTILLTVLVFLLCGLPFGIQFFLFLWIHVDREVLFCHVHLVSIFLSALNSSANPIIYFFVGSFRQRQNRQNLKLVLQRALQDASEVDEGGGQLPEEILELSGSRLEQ
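Test system: HEK293 cells stably expressing human MrgX1 receptor; Input: fifteen thousand cells per well; Dosing: compound delivered in addition one of three; Schedule: overnight seeding, then 1 h dark dye loading; Technique: Fluo-4 NW calcium fluorescence; Measure: B-scored fluorescence response ratio; Controls: positive and negative controls per plate.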
RGS4 block – human RGS4 inhibition | P49798 | HEK293 M3R/RGS4 inducible, Fluo-4 calcium flux; hits give high values; triggered by carbachol at its EC20 | hit rate 0.45% among 310,000 | B-score at 10 µM;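 active = B-score, a plate-corrected calcium signal, over three deviations above library mean, with baseline fluorescence within five deviations of library mean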;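 note: RGS4 expression induced by doxycycline in cells with stable M3 receptor; B-score is computed from the integrated fluorescence ratio over baseline after carbachol; higher B-score means a larger calcium signal and so more RGS4 inhibition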
Target sequence (P49798 whole entry, looked up): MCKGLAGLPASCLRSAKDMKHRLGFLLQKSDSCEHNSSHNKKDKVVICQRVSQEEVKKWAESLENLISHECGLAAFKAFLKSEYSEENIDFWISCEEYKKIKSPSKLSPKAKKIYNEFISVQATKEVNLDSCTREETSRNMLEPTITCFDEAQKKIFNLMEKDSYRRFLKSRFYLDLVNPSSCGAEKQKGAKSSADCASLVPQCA
MrgX1 PAM – allosterically activates human MrgX1 receptor signaling. Q96LB2. MrgX1-HEK293, Fluo-4 calcium flux, FDSS; hits give high values. B-score at 10 µM. hit rate 0.63% among 310,000;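 active = plate-corrected calcium response at least 3 library SD above typical, normal starting fluorescence, not activating the receptor alone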;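 note: compound read alongside a low EC10 to EC30 dose of BAM8-22 agonist; peak minus trough fluorescence over baseline measured at the second addition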
MrgX1 antagonist – human MrgX1 receptor antagonism, primary screen | Q96LB2 | MRGX1-HEK293 calcium flux, Fluo-4, BAM8-22 antagonism; hits give low values | B-score at 10 µM | hit rate 1.3% among 310,000;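 active = calcium-response B-score plate-corrected more than 3 library SD below zero, starting fluorescence within 5 deviations, no agonist response on first addition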;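 note: peak minus trough fluorescence over baseline after final BAM8-22 challenge near maximal dose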
RGS4 activ val – RGS4 activation, validation assay; shares compounds with RGS4 act; HEK293 M3R/RGS4 inducible, carbachol calcium flux Fluo4; AID 602282; hit rate 89% among 1,100; inhibition, % at 10 µM;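 active = inhibition above 3 SD of the buffer control wells, cut at about 41% in these data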;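 note: signal is the integrated peak-minus-minimum Fluo4 fluorescence over baseline ratio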
RGS4 act ctr – RGS4 activator counter-screen hit in non-induced cells. shares compounds with RGS4 act. HEK293 M3R non-induced RGS4, Fluo4 calcium flux; after carbachol challenge at its EC90. inhibition, % at 10 µM. hit rate 82% among 1,100;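 active = inhibition exceeding 3 SD of buffer-only control wells, cut at about 26% in these data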;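 note: percent drop in integrated peak-minus-baseline over baseline Fluo4 ratio after carbachol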
Of the large screens only hits and unclear results are named; the others gave an inactive call (follow-up assays come after a bar, where shown). Rows were chosen to be rich in hits. Some 3.5% of all compounds tested hit in one or more screens of this group.

CC(C)(C)C(O)(CC#CCN1CCCC1)c1ccccc1 (centres undefined)	RGS4 act -9.4 | RGS4 activ val 76 | RGS4 act ctr 31
c1ccc2c(-c3nc(C4CCCCC4)no3)cc(-c3ccncc3)nc2c1	RGS4 act -9.43 | RGS4 activ val 93.0 | RGS4 act ctr 84.8
CC1Cc2ccccc2N1Cc1nc2cc(Cl)ccc2c(=O)[nH]1 (centres undefined)	none
O=S(=O)(c1ccc(Br)s1)N1CCN(Cc2ccc3c(c2)OCO3)CC1	RGS4 act -9.34 | RGS4 activ val 89.5 | RGS4 act ctr 85.8
CCCNS(=O)(=O)c1ccc(CCC(=O)NCCc2ccc(OC)c(OC)c2)cc1	none
CC1(C)CC2CC(C)(CN2CC(O)c2ccccc2)C1 (centres undefined)	none
CCCn1c2ccc(C)cc2c2nnc(SCCN3CCCCC3)nc21	RGS4 act -8.94 (no result: MrgX1 ag, MrgX1 PAM, MrgX1 antagonist) | RGS4 activ val 79.0 | RGS4 act ctr 83.8
c1ccc(COc2ccc(CN3CCN(c4ccccn4)CC3)cc2)cc1	RGS4 act -8.32 | RGS4 activ val 89.5 | RGS4 act ctr 58.3
O=C(CSc1ncc(-c2ccccc2)n1C1CCCC1)N1CCc2ccccc21	RGS4 act -7.7 | RGS4 activ val 54 | RGS4 act ctr 84
CC(C)CSC1=NSC2=NC(=O)/C(=C\c3coc4ccccc4c3=O)C(=N)N12	RGS4 act -12 | RGS4 activ val 98 | RGS4 act ctr 100
CCCN1CCc2c(sc(NC(=O)c3ccc(S(=O)(=O)N(C)c4ccccc4)cc3)c2C(=O)NC)C1	RGS4 act -9.5 | RGS4 activ val 84 | RGS4 act ctr 52
COc1ccc(NC(=O)c2ccccc2NC(=O)c2ccco2)c(OC)c1	none
CN(CC(=O)NC1CCN(Cc2ccccc2)CC1)S(=O)(=O)c1ccc2c(c1)c(=O)n(C)c(=O)n2C	RGS4 act -9.4 | RGS4 activ val 76 | RGS4 act ctr 47
CC(C)CN1C(=S)SC(C)(C)C1n1oc(=O)n(-c2ccccc2)c1=O (centres undefined)	none
CCOC(=O)c1c(NC(=O)c2nn(CC)cc2Br)sc(C)c1C	none
CCC[C@@H](NS(=O)(=O)c1ccc(C)cc1)C(=O)Oc1ccc2c3c(c(=O)oc2c1)CCC3	RGS4 act -7.6 | RGS4 activ val 92 | RGS4 act ctr 71
O=C(CSc1nnc(-c2ccccc2)c2ccccc12)NCC1CCCO1 (centres undefined)	none
CCCc1cc(=O)oc2cc(OCC(=O)NCc3ccccn3)ccc12	none
COc1cc([N+](=O)[O-])ccc1NC(=O)Nc1cccnc1	none
COC(=O)c1cc(NC(=O)CSc2nnc(N)s2)ccc1Cl	RGS4 act -14 | RGS4 activ val inactive | RGS4 act ctr inactive
CC(C)(C#CCN1CCCCC1)OCCOC(c1ccccc1)c1ccccc1	RGS4 act -12 | RGS4 activ val 93 | RGS4 act ctr 92
COC(=O)c1ccc(OCCN2CCCCCC2)cc1	RGS4 act -7.8 | RGS4 activ val 66 | RGS4 act ctr 84
Cc1cccc(NS(=O)(=O)c2cc(C(=O)N3CCc4ccccc4C3)ccc2Cl)c1C	RGS4 act -8.13 | RGS4 activ val 82.5 | RGS4 act ctr 29.8
N#C/C(C(=O)NCc1ccccc1)=C1/N=C(NC(=O)c2ccco2)c2ccccc21	none
Cc1c(C)n(Cc2ccccc2)c2ncnc(NCCCN(C)C)c12	RGS4 act -9.44 | RGS4 activ val 70.0 | RGS4 act ctr 83.8
Brc1cccc(OCCCCN2CCCCC2)c1	RGS4 act -8.6 | RGS4 activ val 92 | RGS4 act ctr 66
O=C(C[n+]1cc(-c2ccc(Cl)c(Cl)c2)n2c1CCC2)N1c2ccccc2Sc2ccccc21	RGS4 act -11.2 | RGS4 activ val 93.0 | RGS4 act ctr 94.8
CC(C)C(=O)Nc1ccc(C(=O)NNC(=S)NC(=O)c2ccccc2[N+](=O)[O-])cc1	none
CCOC(=O)c1ccc(CNCc2ccc(Br)cc2)cc1	none
CC(=O)Nc1cc(-c2ccc(F)cc2)[nH]n1	none
CCC(C)(C)n1nnnc1C(c1ccc2ncccc2c1)N1CCN(Cc2ccc3c(c2)OCO3)CC1 (centres undefined)	none
CCN(CC)CCNC(=O)c1ccc(NC(=O)c2c(C)nn(-c3ccc(F)cc3)c2Cl)cc1	RGS4 act -9.8 | RGS4 activ val 92 | RGS4 act ctr 88
Cc1nn(-c2ccccc2)c2c1C(c1ccc([N+](=O)[O-])cc1)C(C#N)=C(N)O2 (centres undefined)	none
COCCCNC(=O)c1c(N)n(/N=C/c2cccs2)c2nc3ccccc3nc12	RGS4 act -8.1 | RGS4 activ val inactive | RGS4 act ctr inactive
Cc1ccc(Cl)cc1N1CCN(C(=O)CCCn2c(=O)c3cccn3c3cccnc32)CC1	RGS4 act -7.9 | RGS4 activ val 84 | RGS4 act ctr 50
Cc1ccc2ncccc2c1[N+](=O)[O-]	none
COc1ccc(CCNC(=O)Cn2c(=O)[nH]c3ccsc3c2=O)cc1OC	none
CCN1CCN(c2nc(-c3ccccc3)c3ccccc3n2)CC1	RGS4 act -8.6 | RGS4 activ val 82 | RGS4 act ctr 40
COc1ccccc1N=Nc1c(C)n[nH]c1C	none
O=C1NC(=Nc2ccccc2Cl)S/C1=C\c1ccc(C(=O)O)cc1	none
CCN(CC)CCCOC(=O)C(c1ccccc1)c1ccccc1	RGS4 act -10, MrgX1 antagonist -6.2 | RGS4 activ val 94 | RGS4 act ctr 94
CCOc1cccc(OCCCCN2CCCCC2)c1	RGS4 act -7.9 | RGS4 activ val 80 | RGS4 act ctr 37
N#CC1=C(N)OC2=C(C(=O)CC(c3ccccc3)C2)C1c1ccc2c(c1)OCO2 (centres undefined)	RGS4 act -8.2 | RGS4 activ val 92 | RGS4 act ctr 68
Cc1cccnc1CN1CCN(Cc2nc(C(c3ccccc3)c3ccccc3)no2)CC1	RGS4 act -8.7 | RGS4 activ val 93 | RGS4 act ctr 82
Cc1ccc(-n2cc(-c3ccccc3)c3c(N4CCN(C)CC4)ncnc32)cc1	none
CC(Oc1cccc2cccnc12)C(=O)N/N=C/c1ccccc1 (centres undefined)	none
COc1cc(OC)c2c(c1)S(=O)(=O)C(c1ccccc1)=C2N	none
OC1CCC(NC(=S)Nc2ccc(SC(F)F)cc2)CC1 (centres undefined)	none
CCn1ccnc1[C@@H]1C[C@H]2CN(Cc3cccc(Cl)c3)C(=O)[C@]23CCCN13	none
CN(/N=C/c1cc([N+](=O)[O-])ccc1O)c1ccccc1	none
